Data from ChEMBL document CHEMBL4819098, “Novel 1,2,4-triazine-quinoline hybrids: The privileged scaffolds as potent multi-target inhibitors of LPS-induced inflammatory response via dual COX-2 and 15-LOX inhibition” (Eur J Med Chem, 2021).

Legend:
RAW264.7 [1] = assay: Inhibition of LPS-induced NO production in mouse RAW264.7 cells preincubated for 2 hrs followed by LPS stimulation and measured after 20 hrs by DAF-FM based fluorescence analysis; assay type: functional, cell-based
RAW264.7 [2] = assay: Inhibition of LPS-induced 15(S)-HETE production in mouse RAW264.7 cells preincubated for 2 hrs followed by LPS stimulation and measured after 20 hrs by ELISA; assay type: functional, cell-based
RAW264.7 [3] = assay: Cytotoxicity against mouse RAW264.7 cells assessed as reduction in cell viability by MTS assay; assay type: cell-based
Summary of the method: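 RAW 264.7 macrophage viability at the tested concentrations measured by MTS assay.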

RAW264.7 [4] = assay: Inhibition of LPS-induced IL-6 production in mouse RAW264.7 cells preincubated for 2 hrs followed by LPS stimulation and measured after 20 hrs by ELISA; assay type: functional, cell-based
[5] = molecular target: T1, Prostaglandin G/H synthase 2 (Homo sapiens, UniProt P35354); assay: Inhibition of human recombinant COX-2 using arachidonic acid as substrate preincubated with enzyme for 5 mins followed by substrate addition by colorimetric analysis
T1 sequence (P35354 whole entry): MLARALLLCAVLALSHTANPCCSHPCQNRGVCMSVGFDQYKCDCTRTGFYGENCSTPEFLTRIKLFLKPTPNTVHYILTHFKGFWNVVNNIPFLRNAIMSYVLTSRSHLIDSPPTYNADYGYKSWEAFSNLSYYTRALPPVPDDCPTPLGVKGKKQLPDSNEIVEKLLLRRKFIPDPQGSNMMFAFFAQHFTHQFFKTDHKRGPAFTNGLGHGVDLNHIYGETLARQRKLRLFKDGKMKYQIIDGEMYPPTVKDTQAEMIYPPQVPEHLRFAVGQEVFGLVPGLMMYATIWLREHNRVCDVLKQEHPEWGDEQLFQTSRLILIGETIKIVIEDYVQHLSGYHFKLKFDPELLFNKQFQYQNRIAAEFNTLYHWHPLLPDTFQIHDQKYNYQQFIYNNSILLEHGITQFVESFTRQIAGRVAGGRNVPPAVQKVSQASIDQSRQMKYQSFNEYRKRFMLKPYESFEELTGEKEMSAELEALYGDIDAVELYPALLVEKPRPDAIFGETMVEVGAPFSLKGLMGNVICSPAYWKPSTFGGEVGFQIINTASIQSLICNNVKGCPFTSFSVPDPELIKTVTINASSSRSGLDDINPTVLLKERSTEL

RAW264.7 [6] = assay: Inhibition of LPS-induced TNFalpha production in mouse RAW264.7 cells preincubated for 2 hrs followed by LPS stimulation and measured after 20 hrs by ELISA; assay type: functional, cell-based
[7] = Inhibition of soybean 15-LOX using arachidonic acid or linolenic acid as substrate in presence of hydrogen peroxide incubated for 5 mins by colorimetric analysis; design: species or system Glycine max
[8] = Selectivity index, ratio of IC50 for ovine COX-1 to IC50 for human recombinant COX-2
Summary of the method: (§1)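 Enzyme kit assay with ovine COX-1 and human recombinant COX-2. IC50 determined from three replicates. Selectivity index taken as IC50(COX-1)/IC50(COX-2).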

RAW264.7 [9] = assay: Antioxidant activity in mouse RAW264.7 cells assessed as inhibition of LPS-induced intracellular ROS production preincubated for 2 hrs followed by LPS stimulation and measured after 20 hrs by DCFH-DA staining based fluorescence analysis; assay type: functional, cell-based
[10] = molecular target: T2, Prostaglandin G/H synthase 1 (Ovis aries, UniProt P05979); assay: Inhibition of ovine COX-1 using arachidonic acid as substrate preincubated with enzyme for 5 mins followed by substrate addition by colorimetric analysis
T2 sequence (P05979 whole entry): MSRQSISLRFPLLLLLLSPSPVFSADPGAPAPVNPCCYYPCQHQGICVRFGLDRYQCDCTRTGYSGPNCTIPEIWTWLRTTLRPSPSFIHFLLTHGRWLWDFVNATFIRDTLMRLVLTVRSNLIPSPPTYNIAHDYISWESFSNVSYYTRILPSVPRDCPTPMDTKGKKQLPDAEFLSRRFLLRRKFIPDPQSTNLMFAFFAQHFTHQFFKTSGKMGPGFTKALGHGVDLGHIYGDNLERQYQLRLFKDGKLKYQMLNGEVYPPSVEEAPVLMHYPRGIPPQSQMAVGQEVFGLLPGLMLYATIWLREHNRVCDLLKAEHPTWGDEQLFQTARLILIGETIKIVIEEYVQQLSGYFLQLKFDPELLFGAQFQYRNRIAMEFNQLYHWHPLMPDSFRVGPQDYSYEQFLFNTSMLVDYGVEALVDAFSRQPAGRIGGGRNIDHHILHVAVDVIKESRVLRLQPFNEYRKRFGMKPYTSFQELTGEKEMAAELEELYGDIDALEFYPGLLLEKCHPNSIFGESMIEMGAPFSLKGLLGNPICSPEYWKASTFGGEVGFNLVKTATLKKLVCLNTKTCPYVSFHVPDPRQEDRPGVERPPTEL

[11] = molecular target: T3, Prostaglandin G/H synthase 2 (Homo sapiens) (UniProt P35354); assay: Potency index, ratio of diclofenac sodium IC50 to test compound IC50 for human recombinant COX-2 using arachidonic acid as substrate preincubated with enzyme for 5 mins followed by substrate addition by colorimetric analysis
T3 sequence (whole entry): T1 sequence (P35354 whole entry)

RAW264.7 [12] = assay: Potency index, ratio of celecoxib IC50 to test compound IC50 for inhibition of LPS-induced NO production in mouse RAW264.7 cells preincubated for 2 hrs followed by LPS stimulation and measured after 20 hrs by DAF-FM based fluorescence analysis; assay type: functional; settings: time 22 hrs
RAW264.7 [13] = assay: Potency index, ratio of diclofenac sodium IC50 to test compound IC50 for inhibition of LPS-induced NO production in mouse RAW264.7 cells preincubated for 2 hrs followed by LPS stimulation and measured after 20 hrs by DAF-FM based fluorescence analysis; assay type: functional; settings: time 22 hrs
RAW264.7 [14] = assay: Potency index, ratio of diclofenac sodium IC50 to test compound IC50 for inhibition of LPS-induced IL-6 production in mouse RAW264.7 cells preincubated for 2 hrs followed by LPS stimulation and measured after 20 hrs by ELISA; assay type: functional; settings: time 22 hrs
RAW264.7 [15] = assay: Potency index, ratio of celecoxib IC50 to test compound IC50 for inhibition of LPS-induced IL-6 production in mouse RAW264.7 cells preincubated for 2 hrs followed by LPS stimulation and measured after 20 hrs by ELISA; assay type: functional; settings: time 22 hrs
RAW264.7 [16] = assay: Cytotoxicity against mouse RAW264.7 cells assessed as reduction in cell viability at 50 uM by MTS assay; assay type: cell-based; settings: raw264.7, 50 µM
[17] = molecular target: T1, Prostaglandin G/H synthase 2; assay: Inhibition of human recombinant COX-2; summary of the method: as §1
[18] = Inhibition of soybean 15-LOX; design: species or system Glycine max
Summary of the method: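 Soybean 15-LOX run with a lipoxygenase inhibitor screening kit according to the manufacturer's instructions. IC50 values reported.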

[19] = molecular target: T2, Prostaglandin G/H synthase 1; assay: Inhibition of ovine COX-1; summary of the method: as §1
RAW264.7 [20] = assay: Potency index, ratio of diclofenac sodium IC50 to test compound IC50 for inhibition of LPS-induced TNFalpha production in mouse RAW264.7 cells preincubated for 2 hrs followed by LPS stimulation and measured after 20 hrs by ELISA; assay type: functional; settings: time 22 hrs
RAW264.7 [21] = assay: Potency index, ratio of celecoxib IC50 to test compound IC50 for inhibition of LPS-induced TNFalpha production in mouse RAW264.7 cells preincubated for 2 hrs followed by LPS stimulation and measured after 20 hrs by ELISA; assay type: functional; settings: time 22 hrs

| Compound | IC50 (RAW264.7 [1]) | IC50 (RAW264.7 [2]) | Activity (RAW264.7 [3]) | IC50 (RAW264.7 [4]) | IC50 [5] | IC50 (RAW264.7 [6]) | IC50 [7] | Ratio IC50 [8] | IC50 (RAW264.7 [9]) | IC50 [10] | Ratio IC50 [11] | Ratio IC50 (RAW264.7 [15]) | other results |
| --- | --- | --- | --- | --- | --- | --- | --- | --- | --- | --- | --- | --- | --- |
| COc1cc(Cc2n[nH]c(=S)n(/N=C/c3cc4cc(C)ccc4nc3O)c2=O)ccc1O | > 50 µM | > 50 µM | Non-Toxic | > 50 µM | 0.085 µM | > 50 µM | 1.97 µM | 121 | > 50 µM | 10.3 µM |  |  |  |
| Cc1ccc2nc(O)c(/C=N/n3c(=S)[nH]nc(Cc4ccccc4)c3=O)cc2c1 | 33.5 µM | 21.3 µM | Non-Toxic | 13.5 µM | 0.28 µM | 30.3 µM | 2.66 µM | 21.1 | 7.31 µM | 5.9 µM | 3 |  |  |
| COc1ccc2nc(O)c(/C=N/n3c(=S)[nH]nc(Cc4ccccc4)c3=O)cc2c1 | 6.93 µM | 3.91 µM | Non-Toxic | 5.98 µM | 0.068 µM | > 50 µM | 1.97 µM | 154 | 3.95 µM | 10.5 µM | 12.4 | 1.9 | Ratio IC50 (RAW264.7 [12]): 3; Ratio IC50 (RAW264.7 [13]): 6; Ratio IC50 (RAW264.7 [14]): 2.2 |
| COc1cc(Cc2n[nH]c(=S)n(/N=C/c3cc4cc(C)ccc4nc3O)c2=O)cc(OC)c1OC | 6.34 µM | 8.86 µM | Non-Toxic |  | 0.065 µM |  | 2.06 µM | 177 | 6.67 µM | 11.5 µM | 12.9 |  | Ratio IC50 (RAW264.7 [12]): 3; Ratio IC50 (RAW264.7 [13]): 6 |
| Cc1ccc2nc(O)c(/C=N/n3c(=S)[nH]nc(Cc4cccs4)c3=O)cc2c1 | 36.8 µM | 7.13 µM | Non-Toxic | 11.8 µM | 0.11 µM | 3.4 µM | 2.38 µM | 81.8 | 10.9 µM | 9 µM | 7.6 |  |  |
| CC(C)Oc1ccc2nc(O)c(/C=N/n3c(=S)[nH]nc(Cc4ccccc4)c3=O)cc2c1 | > 50 µM | 0.42 µM | Non-Toxic | 12.9 µM | 0.32 µM | 34.6 µM | 3.49 µM | 20.6 | 1.91 µM | 6.6 µM | 2.6 |  |  |
| COc1cc(Cc2n[nH]c(=S)n(/N=C/c3cc4ccc(OCc5ccccc5)cc4nc3Cl)c2=O)cc(OC)c1OC | 6.76 µM | 2.03 µM | Non-Toxic | 6.11 µM | 0.12 µM | 16 µM | 3.39 µM | 64.2 | 4.36 µM | 7.7 µM | 7 | 1.8 | Ratio IC50 (RAW264.7 [12]): 3; Activity (RAW264.7 [16]): Toxic; Ratio IC50 (RAW264.7 [13]): 6; Ratio IC50 (RAW264.7 [14]): 2.1 |
| O=C1N/C(=N\c2nnc(-c3ccc(O)cc3)s2)S/C1=C\c1ccccc1 |  |  |  |  |  |  |  |  |  |  |  |  | IC50 [17]: 0.085 µM; IC50 [18]: 5.74 µM; IC50 [19]: 4.66 µM |
| O=c1c(Cc2ccccc2)n[nH]c(=S)n1/N=C/c1cc2ccccc2nc1O | > 50 µM | > 50 µM | Non-Toxic | > 50 µM | 0.054 µM | > 50 µM | 2.12 µM | 209 | > 50 µM | 11.3 µM | 15.6 |  |  |
| COc1ccc2cc(/C=N/n3c(=S)[nH]nc(Cc4cc(OC)c(OC)c(OC)c4)c3=O)c(O)nc2c1 | > 50 µM | 18.6 µM | Non-Toxic | 5.54 µM | 0.097 µM | 2.61 µM | 2.18 µM |  | 4.52 µM | 9.7 µM | 8.7 | 2 | Ratio IC50 (RAW264.7 [14]): 2.3 |
| COc1cc(Cc2n[nH]c(=S)n(/N=C/c3cc4cccc(C)c4nc3Cl)c2=O)cc(OC)c1OC | 25.8 µM | 1.46 µM | Non-Toxic | 3.99 µM | 0.16 µM | 0.4 µM | 1.86 µM | 51.9 |  | 8.3 µM | 5.3 | 2.8 | Ratio IC50 (RAW264.7 [20]): 25; Ratio IC50 (RAW264.7 [21]): 25; Ratio IC50 (RAW264.7 [14]): 3.2 |
| COc1ccc2cc(/C=N/n3c(=S)[nH]nc(Cc4ccccc4)c3=O)c(O)nc2c1 | 16.1 µM | 3.6 µM | Non-Toxic | 7.36 µM | 0.073 µM | 8.41 µM | 2.32 µM | 140 | 3.78 µM | 10.2 µM | 11.5 | 1.5 | Activity (RAW264.7 [16]): Toxic |
| COc1ccc(/C=C\C(=O)c2cc(-n3cc(CN4C(=O)C(=O)c5ccccc54)nn3)ccc2O)cc1 |  |  |  |  |  |  |  |  |  |  |  |  | IC50 [17]: 0.037 µM; IC50 [18]: 1.95 µM; IC50 [19]: 13.3 µM |
| O=c1c(Cc2cccs2)n[nH]c(=S)n1/N=C/c1cc2ccccc2nc1O | 9.37 µM | > 50 µM | Non-Toxic | > 50 µM | 0.079 µM | > 50 µM | 2.13 µM | 140 | > 50 µM | 11.1 µM |  |  |  |
| COc1ccc2nc(O)c(/C=N/n3c(=S)[nH]nc(Cc4cc(OC)c(OC)c(OC)c4)c3=O)cc2c1 | > 50 µM | > 50 µM | Non-Toxic | > 50 µM | 0.06 µM | > 50 µM | 2.57 µM | 197 | > 50 µM | 11.8 µM | 14 |  |  |
